Laboratory results from ChEMBL document CHEMBL1127499, “S-glucosylated hydantoins as new antiviral agents” (1994).

Key:
Type in all cases: functional
[1] = test system: Vero; test: Cytotoxic dose of compound required to reduce the viability of normal uninfected vero cells by 50%.; conditions: Chlorocebus sabaeus, read-out: CD50 (the source's name)
Outline: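 Uninfected Vero cells were grown with compound, and cytotoxicity was read as concentration-dependent inhibition of cell proliferation relative to control cultures. CD50 is the dose reducing viability by 50%, mean of three independent determinations.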

[2] = test system: Vero; test: Antiviral activity against HSV-2 (Herpes simplex virus) in vero cells; conditions: Chlorocebus sabaeus, read-out: ED50 (the source's name)
Outline: (§1)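 Vero target cells infected with HSV-1 McIntyre or HSV-2 MS for 2.5 h, washed, then mixed 1:50 with uninfected Vero cells preincubated 2.5 h with compound. Virus antigen in culture medium measured by HSV-1/HSV-2 antigen ELISA. ED50 is the dose giving 50% protection, mean of three independent determinations.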

[3] = Selectivity index against HSV-1 was determined as CD50/ED50 ratio
Outline: (§2)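 CD50 (50% reduction of proliferation of uninfected Vero cells) divided by ED50 (50% protection against HSV-1 or HSV-2 in Vero cells, antigen ELISA after 5 days). Each is the mean of three independent determinations.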

[4] = Selectivity index against HSV-2 was determined as CD50/ED50 ratio; outline: as §2
[5] = test system: Vero; test: Antiviral activity against HSV-1 (Herpes simplex virus) in vero cells; conditions: Chlorocebus sabaeus, read-out: ED50 (the source's name); outline: as §1

| Structure (SMILES) | CC50 [1] [µM] | EC50 [2] [µM] | Selectivity index [3] | Selectivity index [4] | EC50 [5] [µM] |
| --- | --- | --- | --- | --- | --- |
| CCOC(=O)c1ccc(N2C(=O)/C(=C/c3cccs3)N=C2SC2OC(COC(C)=O)C(OC(C)=O)C(OC(C)=O)C2OC(C)=O)cc1 (stereo not drawn) | 46 | 46 | 1.4 | 1 | 32 |
| CC(=O)OCC1OC(SC2=NC(=C(C)C)C(=O)N2c2ccccc2)C(OC(C)=O)C(OC(C)=O)C1OC(C)=O (stereo not drawn) | > 200 | 100 | > 1.6 | > 2 | 119 |
| CC(=O)OCC1OC(Sc2nc(/C=C3\C=Nc4ccccc43)c(O)n2-c2ccccc2)C(OC(C)=O)C(OC(C)=O)C1OC(C)=O (stereo not drawn) | > 100 | 40 | > 2.2 | > 2.5 | 46 |
| Nc1nc2c(ncn2COCCO)c(=O)[nH]1 [ACYCLOVIR] | > 50 | 0.5 | > 100 | > 100 | 0.5 |
| CC(=O)OCC1OC(SC2=N/C(=C\c3ccccc3)C(=O)N2c2ccccc2)C(OC(C)=O)C(OC(C)=O)C1OC(C)=O (stereo not drawn) | > 100 | 100 |  |  | > 100 |
| CC(=O)OCC1OC(SC2=N/C(=C\c3cccs3)C(=O)N2c2ccc(Cl)cc2)C(OC(C)=O)C(OC(C)=O)C1OC(C)=O (stereo not drawn) | 20 | 1 | 33 | 20 | 0.6 |
| CC(=O)OCC1OC(SC2=N/C(=C\c3cccs3)C(=O)N2c2ccccc2)C(OC(C)=O)C(OC(C)=O)C1OC(C)=O (stereo not drawn) | 24 | 0.7 | 60 | 34 | 0.4 |
| CC(=O)OCC1OC(SC2=N/C(=C\c3cccs3)C(=O)N2c2cccc(C)c2)C(OC(C)=O)C(OC(C)=O)C1OC(C)=O (stereo not drawn) | 25 | 19 | 2.5 | 1.3 | 10 |
| O=c1[nH]c(=O)n([C@H]2C[C@H](O)[C@@H](CO)O2)cc1/C=C/Br [BRIVUDINE] | > 100 | 6.8 | > 333 | > 15 | 0.3 |
| COc1ccc(N2C(=O)/C(=C/c3cccs3)N=C2SC2OC(COC(C)=O)C(OC(C)=O)C(OC(C)=O)C2OC(C)=O)cc1 (stereo not drawn) | 35 | 27 | 1.3 | 1.3 | 27 |
